# pEC50, pIC50: −log10 of the molar value.
# Columns and labels:
# [1] = tested on: CCRF-CEM; test: Concentration inhibiting 50% of mock-infected CEM cells.; type: functional; settings: Homo sapiens
# In short: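 Uninfected (mock-infected) CEM-SS cultures exposed to drug. Viability by XTT, expressed as percent of drug-free control. CC50 is the concentration causing 50% cell death. Triplicates on each plate, two sister plates averaged.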
# [2] = biological target: T1, Human immunodeficiency virus type 1 reverse transcriptase (Human immunodeficiency virus 1, UniProt Q72547); test: Inhibition of HIV-1 Reverse transcriptase using poly-(ra)-oligo(dt) as the template primer.; settings: for pIC50: read-out: IC50
# In short: (§1)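 Purified p66/51 HIV-1 reverse transcriptase. Inhibition read as incorporation of [32P]-TTP into poly(rA)·oligo(dT) or of [32P]GTP into poly(rC)·oligo(dG) homopolymer template-primer.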
# [3] = biological target: T1, Human immunodeficiency virus type 1 reverse transcriptase; test: Inhibition of HIV-1 Reverse transcriptase using poly-(rc)-oligo(dg) as the template primer.; in short: as §1
# [4] = tested on: CEM-SS; test: 50% inhibitory concentration for cytopathicity of HIV-1 RF in CEM-SS cells.; type: functional, cell-based; settings: Homo sapiens
# In short: (§2)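 CEM-SS cells infected with HIV-1 RF; drug-induced protection from viral cytopathic effect read by XTT, as percent of uninfected drug-free control. EC50 is the concentration giving 50% protection. Triplicate wells on each plate, two sister plates; the plate EC50s (each a triplicate average) were averaged. XTT results were confirmed by supernatant RT and p24 levels. NA means no inhibition up to the concentration cytotoxic to uninfected cells.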
# [5] = tested on: CEM-SS; test: 50% inhibitory concentration for cytopathicity of HIV-1 RF in CEM-SS cells; NA=Not active (EC50 uM); type: functional, cell-based, Homo sapiens; in short: as §2
# [6] = Therapeutic index was determined for the compound as CC50/EC50; settings: read-out: TI
# In short: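 Ratio of CC50 (XTT viability, uninfected CEM-SS) to EC50 (XTT protection from HIV-1 RF cytopathicity in CEM-SS). Both values come from triplicates on each plate, two sister plates averaged. NA means no antiviral inhibition up to the cytotoxic concentration.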
# [7] = biological target: T1, Human immunodeficiency virus type 1 reverse transcriptase; test: Inhibition of HIV-1 Reverse transcriptase using poly-(ra)-oligo(dt) as the template primer; NI=No inhibition
# In short: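 Purified p66/51 HIV-1 reverse transcriptase. Inhibition read as incorporation of [32P]-TTP into poly(rA)·oligo(dT) or of [32P]GTP into poly(rC)·oligo(dG) homopolymer template-primer. IC50 taken as concentration giving 50% inhibition.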
# [8] = tested on: CEM-SS; test: 50% inhibitory concentration for cytopathicity of HIV-1 RF in CEM-SS cells; NA=Not active; type: functional, cell-based, Homo sapiens; in short: as §2
# [9] = tested on: CEM-SS; test: Inhibition of cytopathic effect of HIV-1 RT containing the specified mutation K103N in CEM-SS cells.; type: functional, cell-based, Homo sapiens
# [10] = tested on: CEM-SS; test: Inhibition of cytopathic effect of HIV-1 RT containing the specified mutation Y181C in CEM-SS cells.; type: functional, cell-based, Homo sapiens
# [11] = tested on: CEM-SS; test: Fold resistance of HIV-1 RT containing the specified mutation K103N in CEM-SS cells; type: functional, Homo sapiens
# In short: (§3)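 Fold resistance of mutant HIV-1 viruses whose RT carries the listed mutation(s), measured against a virus containing wild-type NL4-3 RT. Anti-HIV readout by CEM-SS cytopathic-effect protection.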
# [12] = tested on: CEM-SS; test: Fold resistance of HIV-1 RT containing the specified mutation V108I in CEM-SS cells; type: functional, Homo sapiens; in short: as §3
# [13] = tested on: CEM-SS; test: Fold resistance of HIV-1 RT containing the specified mutation K101E in CEM-SS cells; NC=No significant change in sensitivity; type: functional, cell-based; settings: Homo sapiens; in short: as §3
# [14] = tested on: CEM-SS; test: Inhibition of cytopathic effect of HIV-1 RT containing the specified mutation Y181C resistant to AZT in CEM-SS cells.; type: functional, cell-based, Homo sapiens
# [15] = tested on: CEM-SS; test: Fold resistance of HIV-1 RT containing the specified mutation V106A in CEM-SS cells; type: functional, Homo sapiens; in short: as §3
# [16] = tested on: CEM-SS; test: Inhibition of cytopathic effect of HIV-1 RT containing the specified mutation A98G in CEM-SS cells.; type: functional, cell-based, Homo sapiens
# [17] = tested on: CEM-SS; test: Inhibition of cytopathic effect of HIV-1 RT containing the specified mutation V108I in CEM-SS cells.; type: functional, cell-based, Homo sapiens
# [18] = tested on: CEM-SS; test: Fold resistance of HIV-1 RT containing the specified mutation Y181C resistant to AZT in CEM-SS cells; type: functional, Homo sapiens; in short: as §3
# [19] = tested on: CEM-SS; test: Inhibition of cytopathic effect of HIV-1 RT containing the specified mutation V106A in CEM-SS cells.; type: functional, cell-based, Homo sapiens
# [20] = tested on: Human immunodeficiency virus 1; test: Inhibition of cytopathic effect of HIV-1 strain wild type enzyme NL4-3 in CEM-SS cells.; type: functional, organism-based; settings: Human immunodeficiency virus 1, CEM-SS
# [21] = tested on: CEM-SS; test: Inhibition of cytopathic effect of HIV-1 RT containing the specified mutation V179D in CEM-SS cells.; type: functional, cell-based, Homo sapiens
# [22] = tested on: CEM-SS; test: Fold resistance of HIV-1 RT containing the specified mutation V179D in CEM-SS cells; type: functional, Homo sapiens; in short: as §3
# [23] = tested on: CEM-SS; test: Fold resistance of HIV-1 RT containing the specified mutation A98G in CEM-SS cells; type: functional, Homo sapiens; in short: as §3
# [24] = tested on: CEM-SS; test: Inhibition of cytopathic effect of HIV-1 RT containing the specified mutation L74V in CEM-SS cells.; type: functional, cell-based, Homo sapiens
# [25] = tested on: CEM-SS; test: Inhibition of cytopathic effect of HIV-1 RT containing the specified mutation 4X resistant to AZT in CEM-SS cells.; type: functional, cell-based; settings: Homo sapiens
# [26] = tested on: CEM-SS; test: Fold resistance of HIV-1 RT containing the specified mutation L100I resistant to AZT in CEM-SS cells; type: functional, Homo sapiens; in short: as §3
# [27] = tested on: CEM-SS; test: Inhibition of cytopathic effect of HIV-1 RT containing the specified mutation L100I resistant to AZT in CEM-SS cells.; type: functional, cell-based, Homo sapiens
# [28] = tested on: CEM-SS; test: Fold resistance of HIV-1 RT containing the specified mutation Y188C in CEM-SS cells; type: functional, Homo sapiens; in short: as §3
# [29] = tested on: CEM-SS; test: Fold resistance of HIV-1 RT containing the specified mutation 4X resistant to AZT in CEM-SS cells; NC=No significant change in sensitivity; type: functional, cell-based; settings: Homo sapiens; in short: as §3
# [30] = tested on: CEM-SS; test: Fold resistance of HIV-1 RT containing the specified mutation Y181C in CEM-SS cells; type: functional, Homo sapiens; in short: as §3
# [31] = tested on: CEM-SS; test: Fold resistance of HIV-1 RT containing the specified mutation L74V in CEM-SS cells; S=Enhanced sensitivity; type: functional, cell-based; settings: Homo sapiens; in short: as §3
# [32] = tested on: CEM-SS; test: Inhibition of cytopathic effect of HIV-1 RT containing the specified mutation K101E in CEM-SS cells.; type: functional, cell-based, Homo sapiens
# [33] = tested on: CEM-SS; test: Inhibition of cytopathic effect of HIV-1 RT containing the specified mutation L100I in CEM-SS cells.; type: functional, cell-based, Homo sapiens
# [34] = tested on: CEM-SS; test: Inhibition of cytopathic effect of HIV-1 RT containing the specified mutation Y188C in CEM-SS cells.; type: functional, cell-based, Homo sapiens
# [35] = tested on: CEM-SS; test: Fold resistance of HIV-1 RT containing the specified mutation L100I in CEM-SS cells; type: functional, Homo sapiens; in short: as §3
compound,measurement,setting,value
COC(=O)c1cc(C(=CCCCCBr)c2cc(Cl)c(OC)c(C(=O)OC)c2)cc(Cl)c1OC,CC50,[1],98.7 µM
same,pIC50,[2],5.72
same,pIC50,[3],4.96
same,pEC50,[4],5.55
COC(=O)c1cc(C(=CCCCC=O)c2cc(Cl)c(OC)c(C(=O)OC)c2)cc(Cl)c1OC,CC50,[1],9.6 µM
same,pIC50,[2],5.38
same,EC50,[5],Not Active
same,pIC50,[3],5.31
CCC(=O)CCCC=C(c1cc(Cl)c(OC)c(C(=O)OC)c1)c1cc(Cl)c(OC)c(C(=O)OC)c1,CC50,[1],24.6 µM
same,selectivity ratio,[6],8.8
same,pIC50,[3],6.00
same,pEC50,[4],5.55
COC(=O)c1cc(C(=CCCCCCl)c2cc(Cl)c(OC)c(C(=O)OC)c2)cc(Cl)c1OC,CC50,[1],> 316 µM
same,IC50,[7],Not Active
same,pEC50,[4],4.30
COC(=O)CC=C(c1cc(Cl)c(OC)c(C(=O)OC)c1)c1cc(Cl)c(OC)c(C(=O)OC)c1,CC50,[1],13.3 µM
same,pIC50,[2],< 4.00
same,EC50,[5],Not Active
same,pIC50,[3],5.66
CCC1(CCC/C=C(\c2cc(Cl)c(OC)c(C=O)c2)c2cc(Cl)c(OC)c(CO)c2)OCCO1,CC50,[1],5.8 µM
same,EC50,[8],Not Active
same,IC50,[2],No inhibition
same,pIC50,[3],4.50
CCC(=O)CCCC=C(c1cc(Cl)c(OC)c(CO)c1)c1cc(Cl)c(OC)c(CO)c1,CC50,[1],14.2 µM
same,EC50,[5],Not Active
COC(=O)CCCC=C(c1cc(Br)c(OC)c(C(=O)OC)c1)c1cc(Br)c(OC)c(C(=O)OC)c1,pEC50,[9],6.38
same,pEC50,[10],5.21
same,CC50,[1],13 µM
same,Fold resistance,[11],7
same,Fold resistance,[12],10
same,Fold resistance,[13],No significant changed
same,pEC50,[14],5.46
same,pIC50,[2],6.00
same,Fold resistance,[15],158.5
same,pEC50,[16],6.66
same,pEC50,[17],6.17
same,selectivity ratio,[6],10000
same,Fold resistance,[18],58.3
same,pEC50,[19],5.02
same,pEC50,[20],7.22
same,pEC50,[21],4.40
same,Fold resistance,[22],670
same,Fold resistance,[23],3.7
same,pEC50,[24],7.72
same,pIC50,[3],6.52
same,pEC50,[25],7.15
same,Fold resistance,[26],5.5
same,pEC50,[27],6.48
same,Fold resistance,[28],28.8
same,Fold resistance,[29],No significant changed
same,Fold resistance,[30],102
same,pEC50,[4],8.89
same,Fold resistance,[31],Enhanced sensitivity
same,pEC50,[32],7.15
same,pEC50,[33],6.59
same,pEC50,[34],5.76
same,Fold resistance,[35],4.3
COC(=O)c1cc(C(=CCC2OCCO2)c2cc(Cl)c(OC)c(C(=O)OC)c2)cc(Cl)c1OC,CC50,[1],26 µM
same,pIC50,[2],4.69
same,selectivity ratio,[6],4
same,pIC50,[3],5.49
same,pEC50,[4],5.19
COC(=O)c1cc(C(=CCCc2ccccc2)c2cc(Br)c(OC)c(C(=O)OC)c2)cc(Br)c1OC,CC50,[1],31.5 µM
same,EC50,[5],Not Active
CCCCCC=C(c1cc(F)c(OC)c(C(=O)OC)c1)c1cc(F)c(OC)c(C(=O)OC)c1,CC50,[1],13.4 µM
same,EC50,[5],Not Active
same,pIC50,[3],5.00

# Source: ChEMBL document CHEMBL1132112, “Novel modifications in the alkenyldiarylmethane (ADAM) series of non-nucleoside reverse transcriptase inhibitors” (J Med Chem, 1999)
